# What was measured:
# Aspergillus fumigatus = test: Antimycotic activity against Aspergillus fumigatus was evaluated as compound minimum inhibitory concentration at which no macroscopic signs of fungal growth were detected.; assay type: functional
# Mycobacterium = test: Antibacterial activity was evaluated against MAC (Mycobacterium Avium Complex ); assay type: functional
# Method in brief: (§1)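 Mycobacterial suspension (turbidity of 1 McFarland standard, 10⁸ CFU/mL) added to Middlebrook 7H9 with 0.5% glycerol, 10% OADC and serial compound dilutions. Incubated at 37 °C, 1 day for M. smegmatis and M. fortuitum, 9 days for MAC. Viable mycobacteria counted by MTT. MIC given as mean of at least three separate experiments.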
# [1] = system: Mycobacterium tuberculosis; test: Antibacterial activity was evaluated against Mycobacterium tuberculosis (clinical isolate 1104); assay type: functional
# Method in brief: (§2)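 Broth microdilution in Middlebrook 7H9 with 0.5% glycerol and 10% OADC, containing serial concentrations of compound (diluted in medium from a DMSO solution). Plates were incubated 9 days at 37 °C, and viable bacteria were read by MTT. MIC is the mean of at least three separate experiments.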
# HeLa = test: Antitumor activity was evaluated against human cervix carcinoma cell line HeLa.; assay type: functional, cell-based
# Method in brief: (§3)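 Solid-tumour and KB lines: exponentially growing cells seeded at 5×10⁴ cells/mL, allowed to adhere 16 h, then serial drug dilutions added. Viability by MTT after 4 days. Growth expressed as % of untreated controls, 50% inhibitory concentration by linear regression. Untreated cells undergo at least three rounds of multiplication.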
# Streptococcus = test: Antibacterial activity was evaluated against streptococcus.; assay type: functional
# Method in brief: (§4)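 Recent clinical isolates grown in nutrient broth, pH 7.2, inoculum 10³ bacterial cells/tube, with serial compound dilutions. […] Mean of at least three separate experiments.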
# KB [2] = test: Antiproliferative activity against drug-resistant tumor cell line KBCamp.; assay type: functional, cell-based; details: Homo sapiens; method in brief: as §3
# Candida tropicalis = test: Antimycotic activity against Candida paratropicalis was evaluated. MIC was defined as compound concentration at which no macroscopic signs of fungal growth were detected.; assay type: functional
# Method in brief: (§5)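 Yeast inocula from 30 h Sabouraud dextrose broth cultures at 37 °C, diluted to 5×10³ cells/mL. Dermatophyte inocula from 5-day cultures, homogenized and diluted to 0.05 OD₅₉₀/mL. Inocula added to medium with serial dilutions, incubated at 37 °C, read visually at 2 days (yeast) or 3 days (dermatophytes). Mean of at least three experiments.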
# KB [3] = test: Antiproliferative activity against drug-resistant tumor cell line KBwt.; assay type: functional, cell-based; details: Homo sapiens; method in brief: as §3
# Cryptococcus neoformans = test: Antimycotic activity against Cryptococcus neoformans was evaluated. MIC was defined as compound concentration at which no macroscopic signs of fungal growth were detected.; assay type: functional; method in brief: as §5
# KB [4] = test: Antiproliferative activity against drug-resistant tumor cell line KBMDR.; assay type: functional, cell-based; details: Homo sapiens; method in brief: as §3
# Salmonella = test: Antibacterial activity was evaluated against salmonella.; assay type: functional; method in brief: as §4
# Candida albicans = test: Antimycotic activity against Candida albicans was evaluated as minimum inhibitory concentration of compound at which no macroscopic signs of fungal growth were detected; assay type: functional; method in brief: as §5
# KB [5] = test: Antiproliferative activity against drug-resistant tumor cell line KBV20C.; assay type: functional, cell-based; details: Homo sapiens; method in brief: as §3
# HT-29 = test: Antitumor activity was evaluated against human colon adenocarcinoma cell line HT-29.; assay type: functional, cell-based; method in brief: as §3
# [6] = system: Mycolicibacterium fortuitum; test: Antibacterial activity was evaluated against Mycobacterium fortuitum.; assay type: functional; method in brief: as §1
# KB [7] = test: Antiproliferative activity against drug-resistant tumor cell line KB7D.; assay type: functional, cell-based; details: Homo sapiens; method in brief: as §3
# Homo sapiens [8] = species on record: Homo sapiens; test: In vitro Antiproliferative activity against peripheral blood lymphocytes (PBL) after stimulating PBL with PHA and then resuspending in IL-2-containing medium in the presence of compound.; assay type: functional
# Method in brief: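 PBL from HIV-negative donors, isolated on Ficoll-Hypaque and rested overnight. Stimulated with PHA 2.5 μg/mL for 24 h, diluted to 1×10⁵ cells/mL in medium with PHA, IL-2 50 U/mL and compound. Viable cells counted after 6 days. Mean ±SD of three experiments.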
# CHO-K1 = test: Antitumor activity was evaluated against Chinese hamster ovary carcinoma cell line CHO-K1.; assay type: functional, cell-based; details: Cricetulus griseus; method in brief: as §3
# Staphylococcus = test: Antibacterial activity was evaluated against staphylococcus; assay type: functional; method in brief: as §4
# CCRF-SB = test: Antitumor activity was evaluated against leukemia cell line CCRF-SB(human acute B lymphoblastic leukemia).; assay type: functional, cell-based
# Method in brief: (§6)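 Exponentially growing leukemia/lymphoma cells resuspended at 1×10⁵ cells/mL in RPMI with serial drug dilutions. Viability by MTT after 4 days at 37 °C. Concentration giving 50% growth inhibition versus untreated controls found by linear regression. Mean of at least three experiments.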
# 5637 = test: Antitumor activity was evaluated against human bladder carcinoma cell line 5637.; assay type: functional, cell-based; method in brief: as §3
# L1210 = test: Antitumor activity was evaluated against leukemia cell line L1210 (mouse leukemia).; assay type: functional, cell-based; method in brief: as §6
# [9] = system: Mycobacterium tuberculosis; test: Antibacterial activity was evaluated against Mycobacterium tuberculosis (ATCC); assay type: functional; method in brief: as §2
# IMR-32 = test: Antitumor activity was evaluated against human neuroblastoma cell line IMR-32.; assay type: functional, cell-based; method in brief: as §3
# Homo sapiens [10] = species on record: Homo sapiens; test: In vitro Antiproliferative activity against peripheral blood lymphocytes (PBL) by treating PBL with compound for 3 days, then stimulating with PHA and then resuspending in compound free medium.; assay type: functional; details: 72 h
# Method in brief: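 Resting donor PBL held at 1×10⁶ cells/mL and treated with compound for up to 3 days, then washed. Stimulated with PHA for 24 h, diluted to 1×10⁵ cells/mL in drug-free medium with PHA and IL-2. Viability read after 6 days at 37 °C. Mean ±SD of three experiments.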
# MOLT-4 = test: Antitumor activity was evaluated against leukemia cell line MOLT-4(human acute T lymphoblastic leukemia); assay type: functional, cell-based; method in brief: as §6
# Shigella = test: Antibacterial activity was evaluated against shigella.; assay type: functional; method in brief: as §4
# WIL2-NS = test: Antitumor activity was evaluated against lymphoma cell line Wil2-NS (human splenic B lymphoblastoid cells).; assay type: functional, cell-based; method in brief: as §6
# ACHN = test: Antitumor activity was evaluated against human renal adenocarcinoma cell line ACHN.; assay type: functional, cell-based; method in brief: as §3
# CCRF-CEM = test: Antitumor activity was evaluated against leukemia cell line CCRF-CEM(human acute T lymphoblastic leukemia).; assay type: functional, cell-based
# Method in brief: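 Exponentially growing leukemia/lymphoma cells resuspended at 1×10⁵ cells/mL in RPMI with serial drug dilutions. Viability by MTT after 4 days at 37 °C. Mean of at least three experiments.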
# Trichophyton benhamiae = test: Antimycotic activity against Trichophyton mentagrophytes was evaluated. MIC was defined as compound concentration at which no macroscopic signs of fungal growth were detected.; assay type: functional, Arthroderma benhamiae; method in brief: as §5
# MT4 = test: Antitumor activity was evaluated against leukemia cell line MT-4(human CD4+ T cells expressing the TAT gene of HTLV-1).; assay type: functional, cell-based; method in brief: as §6
# Lymphoblastoid cell = test: Cytotoxicity was evaluated against lymphoblastoid cell line.; assay type: functional; details: Homo sapiens
# [11] = system: Mycolicibacterium smegmatis; test: Antibacterial activity was evaluated against Mycobacterium smegmatis; assay type: functional; method in brief: as §1
# Candida parapsilosis [12] = test: Antimycotic activity against Candida parapsilosis was evaluated as compound concentration at which no macroscopic signs of fungal growth were detected; assay type: functional; details: Lodderomyces parapsilosis; method in brief: as §5
# Candida parapsilosis [13] = test: Antimycotic activity against Candida parapsilosis was evaluated. MIC was defined as compound concentration at which no macroscopic signs of fungal growth were detected.; assay type: functional; details: Lodderomyces parapsilosis; method in brief: as §5
SMILES,MIC (Aspergillus fumigatus),MIC (Mycobacterium),MIC [1],IC50 (HeLa),MIC (Streptococcus),MIC (Candida tropicalis),MIC (Cryptococcus neoformans),MIC (Salmonella),MIC (Candida albicans),IC50 (HT-29),IC50 (CHO-K1),IC50 (CCRF-SB),IC50 5637,IC50 (L1210),IC50 (IMR-32),IC50 (MOLT-4),IC50 (WIL2-NS),IC50 (ACHN),MIC (Trichophyton benhamiae),IC50 (MT4),also measured
O=Nc1c2cc(Cl)ccc2n2nnc3ccccc3c12,> 200 µM,0.6 µM,> 10 µM,2700 nM,0.8 µM,> 200 µM,> 200 µM,> 200 µM,> 200 µM,1300 nM,1600 nM,400 nM,300 nM,700 nM,800 nM,200 nM,200 nM,2600 nM,> 200 µM,500 nM,IC50 (KB [2]): 1900 nM; IC50 (KB [3]): 1800 nM; IC50 (KB [4]): 1100 nM; IC50 (KB [5]): 2100 nM; MIC [6]: > 5 µM; IC50 (KB [7]): 1700 nM; CC50 (Homo sapiens [8]): 200 nM; MIC (Staphylococcus): 0.4 µM; MIC [9]: 4.7 µM; CC50 (Homo sapiens [10]): 900 nM; MIC (Shigella): > 200 µM; IC50 (CCRF-CEM): 80 nM; CC50 (Lymphoblastoid cell): 350 nM; MIC [11]: > 5 µM; MIC (Candida parapsilosis [12]): > 200 µM
O=Nc1c2ccccc2n2nnc3cc(Cl)ccc3c12,6.2 µM,0.6 µM,5.9 µM,9200 nM,0.4 µM,25 µM,1.6 µM,> 200 µM,12 µM,35000 nM,9300 nM,2800 nM,2600 nM,2400 nM,2200 nM,1100 nM,800 nM,7600 nM,50 µM,900 nM,MIC (Candida parapsilosis [13]): 3 µM; MIC [6]: > 5 µM; MIC (Staphylococcus): 0.4 µM; MIC [9]: 4.4 µM; MIC (Shigella): > 200 µM; IC50 (CCRF-CEM): 1800 nM; MIC [11]: > 5 µM
COc1cccc2c1C(=O)c1c(O)c3c(c(O)c1C2=O)C[C@@](O)(C(=O)CO)C[C@@H]3O[C@H]1C[C@H](N)[C@H](O)[C@H](C)O1 [DOXORUBICIN],> 2.5 µM,,,,,> 2.5 µM,> 2.5 µM,,> 2.5 µM,50 nM,400 nM,10 nM,20 nM,230 nM,10 nM,30 nM,20 nM,400 nM,> 2.5 µM,20 nM,CC50 (Homo sapiens [8]): 40 nM; CC50 (Homo sapiens [10]): 90 nM; CC50 (Lymphoblastoid cell): 60 nM; MIC (Candida parapsilosis [12]): > 2.5 µM

# From ChEMBL document CHEMBL1132294, “Derivatives of the new ring system indolo[1,2-c]benzo[1,2,3]triazine with potent antitumor and antimicrobial activity” (J Med Chem, 1999)
